According to ChEMBL document CHEMBL1124234, “Beta-substituted phenethylamines as high-affinity mechanism-based inhibitors of dopamine beta-hydroxylase” (J Med Chem, 1988):
Calls of active or inactive are those of the source. The calls are words filed in the database; no cut-off is given here.

How the values were obtained:
[1] = target: T1, Dopamine beta-hydroxylase (Bos taurus, UniProt P15101); assay: KI value was determined from plots of 1/kinact(observed) vs 1/[inhibitor]
T1 sequence (P15101 whole entry): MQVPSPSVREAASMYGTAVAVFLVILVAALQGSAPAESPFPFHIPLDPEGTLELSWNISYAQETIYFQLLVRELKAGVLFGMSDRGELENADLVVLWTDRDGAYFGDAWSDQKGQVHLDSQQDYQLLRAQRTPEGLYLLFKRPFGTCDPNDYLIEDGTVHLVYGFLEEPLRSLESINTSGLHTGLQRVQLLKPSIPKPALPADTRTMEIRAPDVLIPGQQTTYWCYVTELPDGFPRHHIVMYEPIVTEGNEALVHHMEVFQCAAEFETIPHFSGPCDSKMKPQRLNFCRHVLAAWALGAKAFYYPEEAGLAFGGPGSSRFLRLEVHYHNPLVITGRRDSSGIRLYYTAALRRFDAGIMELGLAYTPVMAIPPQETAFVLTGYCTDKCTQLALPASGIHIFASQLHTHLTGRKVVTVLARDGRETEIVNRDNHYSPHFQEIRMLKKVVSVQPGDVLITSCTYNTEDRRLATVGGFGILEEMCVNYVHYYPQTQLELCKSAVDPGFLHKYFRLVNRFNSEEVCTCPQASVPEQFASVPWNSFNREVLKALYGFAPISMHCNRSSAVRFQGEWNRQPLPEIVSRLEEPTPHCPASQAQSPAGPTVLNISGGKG
Summary of the method: (§1)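 Homogeneous bovine DBH (specific activity 30-42 units/mg at pH 5.0) was used in 50 mM sodium acetate at pH 5.0 and ionic strength 0.2, with 1 mg/mL catalase, 10 μM Cu²⁺ and 10 mM ascorbic acid at 37 °C. O₂ was held at 0.24 mM, so kinact values are apparent. kinact(observed) came from log % activity remaining vs time. KI and kinact came from 1/kinact(obs) vs 1/[inhibitor] plots using at least four inhibitor concentrations. Values are mean ± SEM.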

[2] = target: T2, Dopamine beta-hydroxylase (Bos taurus) (UniProt P15101); assay: Kinact value is determined from a plot of log(percent enzyme activity remaining) vs times; summary of the method: as §1
T2 sequence (whole entry): T1 sequence (P15101 whole entry)

[3] = target: T2, Dopamine beta-hydroxylase (Bos taurus); assay: Kis value for the affinity towards homogenous bovine dopamine beta-hydroxylase (DBH)
Summary of the method: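 Competitive inhibition constant was measured against tyramine substrate without fumarate, using homogeneous bovine DBH (30-42 units/mg at pH 5.0). Conditions were pH 5.0, ionic strength 0.2, 50 mM sodium acetate, 1 mg/mL catalase, 10 μM Cu²⁺, 10 mM ascorbate and 37 °C. Kis was obtained by kinetic fitting and is reported as mean ± SEM.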

[4] = target: T1, Dopamine beta-hydroxylase; assay: KI value was determined from plots of 1/kinact(observed) vs 1/[inhibitor]; Apparent values at pH 5.0, 0.24 mM O2
[5] = target: T2, Dopamine beta-hydroxylase (Bos taurus); assay: Kinact value is determined from a plot of log(percent enzyme activity remaining) vs times; Apparent values at pH 5.0, 0.24 mM O2
[6] = target: T1, Dopamine beta-hydroxylase; assay: KI value was determined from plots of 1/kinact(observed) vs 1/[inhibitor]; e denotes 'Minimal time dependent inactivation'; summary of the method: as §1
[7] = target: T2, Dopamine beta-hydroxylase (Bos taurus); assay: Kinact value is determined from a plot of log(percent enzyme activity remaining) vs times; e denotes 'Minimal time dependent inactivation'; summary of the method: as §1

Compound	Kis [3] [µM]	Ki [6]	K inact [7]	further results
Oc1ccc(CC2CC2)cc1				Ki [1]: 12000 µM; K inact [2]: 1.8 min⁻¹
C#CC(CN)c1ccc(O)cc1 (single isomer, unassigned; (-)) [listing 1 of 2 here]	33.9			K inact [2]: 0.184 min⁻¹
C=C(CN)c1ccc(O)cc1				Ki [4]: 520 µM; K inact [5]: 0.81 min⁻¹
C#CC(CN)c1ccc(O)cc1 (stereo in doubt; (+)3) [listing 1 of 2 here]		Inactive		
C#CC(CN)c1ccc(O)cc1 (single isomer, unassigned; (-)) [listing 2 of 2 here]				Ki [1]: 57 µM
C=C(CN)c1cccs1				K inact [2]: 0.124 min⁻¹
C#CC(CN)c1ccc(O)cc1 (stereo in doubt; (+\-)3) [listing 1 of 2 here]				Ki [1]: 15.7 µM
C=CC(CN)c1ccc(O)cc1 (centres undefined)	82	Inactive	inactive	
C#CC(CN)c1ccc(O)cc1 (stereo in doubt; (+\-)3) [listing 2 of 2 here]	13.6			K inact [2]: 0.023 min⁻¹
C#CC(CN)c1ccc(O)cc1 (stereo in doubt; (+)3) [listing 2 of 2 here]	7.9		inactive	

Second part, led by results:

Kis [3] [µM]	Ki [6]	K inact [7]	Compound	further results
1270	Inactive	inactive	C=CC(CN)c1cccc(O)c1 (centres undefined)	
190	Inactive	inactive	C#CC(CN)c1cccc(O)c1 (centres undefined)	
670	Inactive	inactive	C=CC(CN)c1ccccc1 (centres undefined)	
160	Inactive	inactive	C#CC(CN)c1ccccc1 (centres undefined)	
